In ChEMBL document CHEMBL1132319, “2,3-Dihydro-2-oxo-1H-benzimidazole-1-carboxamides with selective affinity for the 5-HT(4) receptor: synthesis and structure-affinity and structure-activity relationships of a new series of partial agonist and antagonist derivatives” (J Med Chem, 1999):

How the values were obtained:
[1] = target: T1, Serotonin 3 (5-HT3) receptor (Rattus norvegicus, UniProt P35563+Q9JJ16); test: Inhibitory concentration against 5-hydroxytryptamine 3 receptor in rat entorhinal cortex using [3H]-LY 278584 as radioligand
T1 sequence (P35563 whole entry): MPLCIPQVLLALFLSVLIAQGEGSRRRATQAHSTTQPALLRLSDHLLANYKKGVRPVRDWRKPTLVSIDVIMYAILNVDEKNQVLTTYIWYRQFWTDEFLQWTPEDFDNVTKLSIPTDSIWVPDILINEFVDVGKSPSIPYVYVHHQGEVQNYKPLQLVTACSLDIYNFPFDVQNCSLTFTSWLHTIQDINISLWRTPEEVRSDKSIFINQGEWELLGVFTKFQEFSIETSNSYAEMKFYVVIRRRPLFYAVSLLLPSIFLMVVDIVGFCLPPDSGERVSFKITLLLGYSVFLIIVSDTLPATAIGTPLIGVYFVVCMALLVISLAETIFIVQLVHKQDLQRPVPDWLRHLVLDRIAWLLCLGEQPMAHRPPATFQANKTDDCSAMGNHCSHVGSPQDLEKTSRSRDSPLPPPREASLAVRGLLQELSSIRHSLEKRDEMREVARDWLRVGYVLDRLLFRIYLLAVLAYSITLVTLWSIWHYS
T1 sequence (Q9JJ16 whole entry): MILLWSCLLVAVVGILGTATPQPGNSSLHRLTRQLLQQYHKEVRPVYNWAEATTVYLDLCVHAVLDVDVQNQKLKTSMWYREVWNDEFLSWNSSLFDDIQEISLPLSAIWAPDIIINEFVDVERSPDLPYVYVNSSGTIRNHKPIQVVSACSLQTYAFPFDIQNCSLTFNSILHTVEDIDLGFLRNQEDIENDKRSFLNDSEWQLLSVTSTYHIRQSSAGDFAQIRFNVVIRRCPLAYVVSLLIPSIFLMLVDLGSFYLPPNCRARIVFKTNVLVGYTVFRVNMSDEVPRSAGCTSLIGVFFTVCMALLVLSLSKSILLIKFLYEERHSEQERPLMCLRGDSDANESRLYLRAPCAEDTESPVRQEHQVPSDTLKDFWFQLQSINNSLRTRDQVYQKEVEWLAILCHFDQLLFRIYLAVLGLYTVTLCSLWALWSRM
Summary of the method: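 Male Wistar rat entorhinal cortex membranes in 50 mM Tris-HCl with 5 mM CaCl2, 0.1% ascorbate and 10 μM pargyline (1:40 wt/vol, 500–600 μg protein), with 2 nM [3H]LY 278584. Nonspecific binding with 10 μM 5-HT.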

[2] = target: T2, 5-hydroxytryptamine receptor 4 (Cavia porcellus, UniProt O70528); test: Binding affinity against 5-hydroxytryptamine 4 receptor in guinea pig striatum using [3H]GR-113808 as radioligand
T2 sequence (O70528 whole entry): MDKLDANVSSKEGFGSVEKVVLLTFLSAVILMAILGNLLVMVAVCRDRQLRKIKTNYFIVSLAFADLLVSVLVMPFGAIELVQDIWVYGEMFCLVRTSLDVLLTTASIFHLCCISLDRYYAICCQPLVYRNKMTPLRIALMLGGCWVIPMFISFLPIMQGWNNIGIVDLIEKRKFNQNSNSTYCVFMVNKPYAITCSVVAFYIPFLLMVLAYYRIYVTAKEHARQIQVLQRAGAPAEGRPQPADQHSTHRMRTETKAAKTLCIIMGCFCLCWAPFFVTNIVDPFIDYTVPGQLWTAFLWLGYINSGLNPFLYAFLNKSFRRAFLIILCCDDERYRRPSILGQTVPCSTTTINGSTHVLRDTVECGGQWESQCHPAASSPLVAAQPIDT
Summary of the method: (§1)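 Male Dunkin–Hartley guinea pig striatal membranes in 50 mM Hepes pH 7.4 (1:80 wt/vol, 800–900 μg protein) with 0.1 nM [3H]GR 113808. Nonspecific binding with 10 μM 5-HT. Incubated 30 min at 25 °C, then filtered on PEI-treated filters and counted by scintillation. 10–12 displacer concentrations; two experiments in triplicate; IC50 and Ki.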

[3] = test system: 5-HT4 receptor (Rattus norvegicus); test: Agonistic activity against 5-hydroxytryptamine 4 receptor
[4] = test system: 5-HT4 receptor (Rattus norvegicus); test: Antagonistic activity against 5-hydroxytryptamine 4 receptor
[5] = target: T2, 5-hydroxytryptamine receptor 4; test: Displacement of [3H]GR-113808 from 5-hydroxytryptamine 4 receptor in guinea pig striatum; summary of the method: as §1

| IC50 [1] | Ki [2] | Intrinsic activity [3] | pKb [4] | IC50 [5] | Ki [1] | Structure (SMILES) |
| --- | --- | --- | --- | --- | --- | --- |
| > 1000 nM | 39.7 nM | 0.46 | 6.4 | – | – | CN1CCN(CCCNC(=O)n2c(=O)n(C3CC3)c3ccccc32)CC1 |
| > 1000 nM | 87.3 nM | 0.68 | 6.89 | – | – | CCCN1CCN(CCNC(=O)n2c(=O)n(C(C)C)c3ccccc32)CC1 |
| > 1000 nM | 262 nM | – | – | – | – | CC(C)n1c(=O)n(C(=O)NCCN2CCN(Cc3ccc(F)cc3)CC2)c2ccccc21 |
| > 1000 nM | – | 0.3 | < 6 | > 1000 nM | – | CC(C)n1c(=O)n(C(=O)NCCN2CCN(Cc3ccc4c(c3)OCO4)CC2)c2ccccc21 |
| > 1000 nM | 375 nM | – | – | – | – | CC(C)n1c(=O)n(C(=O)NCCN2CCN(CCCOc3ccc(F)cc3)CC2)c2ccccc21 |
| > 1000 nM | 66.3 nM | 0.93 | 6 | – | – | CCCC[N+]1(C)CCN(CCNC(=O)n2c(=O)n(C(C)C)c3ccccc32)CC1 |
| > 1000 nM | 13.3 nM | 0.46 | 7.51 | – | – | CCCCN1CCN(CCNC(=O)n2c(=O)n(C3CC3)c3ccccc32)CC1 |
| > 1000 nM | 6.7 nM | – | – | – | – | CC(C)N1CCN(CCNC(=O)n2c(=O)n(C3CC3)c3ccccc32)CC1 |
| > 1000 nM | 0.11 nM | – | – | – | – | Cn1cc(C(=O)OCC2CCN(CCNS(C)(=O)=O)CC2)c2ccccc21 |
| > 1000 nM | – | 0.7 | < 6 | > 1000 nM | – | CC(C)n1c(=O)n(C(=O)NCCN2CCN(C)CC2)c2cc(Cl)ccc21 |
| > 1000 nM | 89.8 nM | – | – | – | – | CC(C)N1CCN(CCNC(=O)n2c(=O)n(C(C)C)c3ccccc32)CC1 |
| > 1000 nM | – | < 0.3 | < 6 | > 1000 nM | – | CC(C)n1c(=O)n(C(=O)NCCN2CCN(C)CC2)c2cc(F)c(N)cc21 |
| – | – | – | – | > 1000 nM | 309 nM | CC(C)n1c(=O)n(C(=O)NCN2CCN(C)CC2)c2ccccc21 |
| > 1000 nM | 34.1 nM | < 0.3 | 7.73 | – | – | CCCCN1CCN(CCNC(=O)n2c(=O)n(CC)c3ccccc32)CC1 |
| – | – | < 0.3 | < 6 | > 1000 nM | 201 nM | CC(C)n1c(=O)n(C(=O)NN2CCN(C)CC2)c2ccccc21 |
| > 1000 nM | – | 0.63 | < 6 | > 1000 nM | – | C=CCn1c(=O)n(C(=O)NCCN2CCN(C)CC2)c2ccccc21 |
| > 1000 nM | 108 nM | 0.67 | 6.88 | – | – | CC(C)n1c(=O)n(C(=O)NCCN2CCN(C)CC2)c2cc(F)ccc21 |
| > 1000 nM | 10.2 nM | – | – | – | – | CN1CCN(CCNC(=O)n2c(=O)n(C3CC3)c3ccccc32)CC1 |
| > 1000 nM | 253 nM | 0.48 | < 6 | – | – | CCCn1c(=O)n(C(=O)NCCN2CCN(C)CC2)c2ccccc21 |

| IC50 [1] | Ki [2] | Intrinsic activity [3] | pKb [4] | IC50 [5] | Ki [1] | Structure (SMILES) |
| --- | --- | --- | --- | --- | --- | --- |
| > 1000 nM | – | 0.35 | < 6 | 1000 nM | – | CN1CCN(CCNC(=O)n2c(=O)[nH]c3ccccc32)CC1 |
| > 1000 nM | 56.3 nM | < 0.3 | 6.28 | – | – | C=CC[N+]1(C)CCN(CCNC(=O)n2c(=O)n(C(C)C)c3ccccc32)CC1 |
| > 1000 nM | 104 nM | 0.87 | 6.62 | – | – | CCN1CCN(CCNC(=O)n2c(=O)n(C(C)C)c3ccccc32)CC1 |
| > 1000 nM | – | < 0.3 | < 6 | > 1000 nM | – | COc1ccc2c(c1)n(C(=O)NCCN1CCN(C)CC1)c(=O)n2C(C)C |
| – | 216 nM | – | – | – | – | Cc1cccc2c1n(C(C)C)c(=O)n2C(=O)NCCN1CCN(C)CC1 |
| > 1000 nM | 91.1 nM | 0.94 | < 6 | – | – | CC(C)n1c(=O)n(C(=O)NCCN2CCN(C)CC2)c2ccccc21 |
| > 1000 nM | 68.5 nM | 0.75 | < 6 | – | – | CC(C)n1c(=O)n(C(=O)NCCN2CC[N+](C)(C)CC2)c2ccccc21 |
| > 1000 nM | – | < 0.3 | < 6 | > 1000 nM | – | CC(C)n1c(=O)n(C(=O)NCCCN2CCN(C)CC2)c2ccccc21 |
| > 1000 nM | 8.2 nM | 0.41 | 7.46 | – | – | CCCN1CCN(CCNC(=O)n2c(=O)n(C3CC3)c3ccccc32)CC1 |
| > 1000 nM | 17.9 nM | – | – | – | – | CCN1CCN(CCNC(=O)n2c(=O)n(CC)c3ccccc32)CC1 |
| > 1000 nM | 16.9 nM | – | – | – | – | CCCN1CCN(CCNC(=O)n2c(=O)n(CC)c3ccccc32)CC1 |
| > 1000 nM | 49.4 nM | 0.53 | 6.19 | – | – | CN1CCN(CNC(=O)n2c(=O)n(C3CC3)c3ccccc32)CC1 |
| > 1000 nM | 38.9 nM | – | – | – | – | CCCCN1CCN(CCNC(=O)n2c(=O)n(C(C)C)c3ccccc32)CC1 |
| > 1000 nM | 25.2 nM | – | – | – | – | CCn1c(=O)n(C(=O)NCCN2CCN(C(C)C)CC2)c2ccccc21 |
| > 1000 nM | – | – | – | > 1000 nM | – | CC(C)n1c(=O)n(C(=O)NCCN2CCN(C)CC2)c2cc(F)c([N+](=O)[O-])cc21 |
| > 1000 nM | 75.4 nM | < 0.3 | 6.79 | – | – | CCn1c(=O)n(C(=O)NCCN2CCN(C)CC2)c2ccccc21 |
| > 1000 nM | 306 nM | 0.42 | < 6 | – | – | CN1CCN(CCNC(=O)n2c(=O)n(C)c3ccccc32)CC1 |
| > 1000 nM | – | – | – | > 1000 nM | – | CN1CCN(CCNC(=O)n2c(=O)n(CCc3ccccc3)c3ccccc32)CC1 |

| Structure (SMILES) | IC50 [1] | Ki [2] | Intrinsic activity [3] | pKb [4] | IC50 [5] | Ki [1] |
| --- | --- | --- | --- | --- | --- | --- |
| CCCCn1c(=O)n(C(=O)NCCN2CCN(C)CC2)c2ccccc21 | > 1000 nM | – | < 0.3 | < 6 | > 1000 nM | – |
| CN1CCN(CCNC(=O)n2c(=O)n(Cc3ccccc3)c3ccccc32)CC1 | > 1000 nM | – | < 0.3 | < 6 | > 1000 nM | – |
| CC(C)n1c(=O)n(C(=O)NC2CC3CCC(C2)N3C)c2ccccc21 (centres undefined) | – | 63.9 nM | – | – | – | 0.5 nM |
